Assay outcomes (PubChem)
The list is not random: actives were taken first. Their share in the collection is about 2.3%.
UCH37 inh: blocks the human deubiquitinase UCH37; AID 588478; inhibition, % (no concentration beside the values); 330,000 compounds, 0.33% hits; purified proteasome/UCH37, Ub-AMC cleavage fluorescence; Q9Y5K5;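 active = mean inhibition over replicate wells above about 20%, limit read from the data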
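System: Proteasome-associated human UCH37 deubiquitinase; Input: 0.15 nM proteasome in added enzyme buffer; Also added: Ub-AMC substrate from 1 µM stock; Incubation: 30 min compound-proteasome preincubation then 25 min substrate reaction, room temperature; Detection: fluorescence, ex 355 nm, em 460 nm; Read-out: % inhibition of Ub-AMC cleavage fluorescence; Benchmarks: no-proteasome and no-compound wells.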
Fh CTSL1 inh: cathepsin L1 inhibition, PFM18AAP counter-screen; recombinant F. hepatica cathepsin L1, Z-Leu-Arg-MCA fluorescence; inhibition, % at 5.96 µM; 300,000 compounds, 0.49% hits;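 active = inhibition above the mean of all tested compounds plus 3 SD, set per screening campaign, cut at about 17% in these data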
PP5 inh: inhibitors of human protein phosphatase 5 (PP5). purified PP5c, OMFP substrate fluorescence. 320,000 compounds, 0.18% hits. P53041. inhibition, % at 6.7 µM. AID 1987;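 active = inhibition above the campaign's mean inhibition across all tested compounds plus 3 SD, cut at about 9.5% in these data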
UBC13 inh: inhibitors of human UBC13 polyubiquitin chain formation; P61088; TR-FRET; inhibition, % at 20 µM; 330,000 compounds, 0.47% hits; in the data active = inhibition above about 45%, passing the limit was not always enough
PREPL inh: inhibits the human prolyl oligopeptidase-like enzyme; 320,000 compounds, 0.68% hits; recombinant PREPL, fluorescence polarization activity-based probe; inhibition, % at 5.96 µM; in the data active = inhibition above about 43%
PP1 inh: PP1-alpha (human) inhibition in PP5 counter-screen; P62136; purified PP1alpha, OMFP fluorescence; inhibition, % at 6.7 µM; 320,000 compounds, 0.9% hits; AID 2235;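 active = inhibition above the mean inhibition of all tested compounds plus 3 SD, computed separately for each screening campaign, cut at about 15% in these data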
Casp3 UBC13 ctr: inhibits human caspase-3 in UBC13 counter-screen. 1,400 compounds, 4% hits. inhibition, % at 20 µM. Recombinant caspase-3, Caspase-Glo 3/7 luminescence, 60 min. shares compounds with UBC13 inh;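 active = mean inhibition across replicates above about 26%, limit read from the data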
UBC13 confirm: confirmation of human UBC13 polyubiquitin inhibitors. shares compounds with UBC13 inh. UBC13 polyubiquitination, TR-FRET, biochemical. inhibition, % at 10 µM. 1,400 compounds, 68% hits. AID 488859; in the data active = inhibition above about 45%
UCH37 reconfirm: UCH37 Ub-AMC cleavage inhibition, confirmed; Proteasome-bound UCH37, Ub-AMC cleavage fluorescence; 480 compounds, 27% hits; inhibition, % at 20 µM; AID 624100; shares compounds with UCH37 inh;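 active = average inhibition over replicates above about 50%, so the earlier screening hit is confirmed, limit read from the data; inactive = the rest, counted as false positives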;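 also: based on cleavage rate fitted by regression over a 30 min kinetic read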
Of the large screens only hits and unclear results are named; the others gave an inactive call (follow-up assays come after a bar, where shown).

CC(=O)N1N=C(c2c(O)n(C)c(=O)n(C)c2=O)CC1c1ccccc1 (configuration not stated)	UBC13 inh 51 | Casp3 UBC13 ctr inactive | UBC13 confirm inactive
O=C(C(=O)N1CCOCC1)c1cn(CCCOc2ccccc2)c2ccccc12	none
O=[N+]([O-])c1[nH]cnc1Br	none (no result: Fh CTSL1 inh, PP5 inh, UBC13 inh, PREPL inh, PP1 inh)
CN1C(=O)C(=Cc2ccc(N3CCOCC3)o2)C(=O)N(C)C1=O	UCH37 inh 30 | UCH37 reconfirm inactive
CN1C(=O)C(=Cc2ccc(N3CCCCCC3)o2)C(=O)N(C)C1=S	none
Cc1ccc(C(=O)N2CC2C)cc1 (configuration not stated)	none (no result: Fh CTSL1 inh, PP5 inh, UBC13 inh, PREPL inh, PP1 inh)
O=C1NC(=O)C(C(CC(=O)c2ccccc2)c2ccccc2)C(=O)N1 (configuration not stated)	none
O=c1[nH]c(O)c(N=Nc2ccc3c(c2)OCCO3)c(=O)[nH]1	none
Ic1ccccc1CN[C@@H]1C2CCN(CC2)[C@@H]1C(c1ccccc1)c1ccccc1	UBC13 inh 49 | Casp3 UBC13 ctr inactive | UBC13 confirm inactive
O=C1NC(=O)C(Nc2ccccc2)C(=O)N1	UCH37 inh 64 (no result: Fh CTSL1 inh, PP5 inh, UBC13 inh, PREPL inh, PP1 inh) | UCH37 reconfirm inactive
CC(CN1CCOCC1)C(C#N)(c1ccccc1)c1ccccc1 (configuration not stated)	none (no result: Fh CTSL1 inh, PP5 inh, UBC13 inh, PREPL inh, PP1 inh)
C=C(C)CC1(CC)C(=O)NC(=S)NC1=O	none (no result: Fh CTSL1 inh, PP5 inh, UBC13 inh, PREPL inh, PP1 inh)
O=c1[nH]c(=S)n(-c2ccc(Br)cc2)c(O)c1C=Nc1ccc(N2CCOCC2)cc1	none
O=C(N=Nc1c(O)[nH]c(=O)[nH]c1=O)C1COc2ccccc2O1 (configuration not stated)	UCH37 inh 32 | UCH37 reconfirm inactive
Cc1ccc2c(c1)C1C[N+](C)(CC(=O)c3ccc(Cl)cc3Cl)CCC1N2C(=O)c1ccc(F)cc1 (configuration not stated)	UBC13 inh 47 (no result: Fh CTSL1 inh, PP5 inh, PP1 inh) | Casp3 UBC13 ctr inactive | UBC13 confirm 49
Fc1ccccc1CNC1CN2CCC1CC2 (configuration not stated)	none
CCOc1ccc(N2C(=O)/C(=C/c3ccco3)C(=O)NC2=S)cc1	UCH37 inh 29 | UCH37 reconfirm 99
CN1CCN(c2ccc(N)c(N3CCN(C)CC3)c2)CC1	UBC13 inh 49 | Casp3 UBC13 ctr inactive | UBC13 confirm 78
CN1C(=O)C(Cc2cccc3ccccc23)C(=O)N(C)C1=O	UCH37 inh 40 | UCH37 reconfirm inactive
Cc1ccc(CN2CCC3CCC(C3)C2)c(O)c1 (configuration not stated)	none (no result: Fh CTSL1 inh, PP5 inh, UBC13 inh, PREPL inh, PP1 inh)
COC(=O)C1=C(c2cccc(C#N)c2)C[C@@H]2CC[C@H]1N2C(=O)NCc1cccc2ccccc12	UCH37 inh 47 (no result: Fh CTSL1 inh) | UCH37 reconfirm inactive
O=C1NC(=O)N(c2ccc3c(c2)OCO3)C(=O)/C1=C\c1ccc(N2CCCCC2)o1	UCH37 inh 29 | UCH37 reconfirm inactive
COC(=O)C1=C(c2ccc(F)cc2OCc2ccccc2)C[C@@H]2CC[C@H]1N2C(=O)NCc1ccc2c(c1)OCO2	none (no result: Fh CTSL1 inh)
C=C1C(O)[C@@H]2O[C@]3(CC[C@H](/C=C/C(C)[C@@H]4CC(C)=CC5(O[C@H](C[C@@](C)(O)C(=O)O)CCC5O)O4)O3)CC[C@H]2O[C@@H]1C(O)CC(C)[C@H]1OC2(CCCCO2)CCC1C (some centres not stated)	none (no result: UCH37 inh, Fh CTSL1 inh, PP5 inh, PP1 inh)
Cn1c(Cn2cnc([N+](=O)[O-])n2)nnc1SCC(=O)Nc1cccc(Cl)c1	none
Cc1ccc2c(c1)C1CN(C)CCC1N2C(=O)/C(C#N)=C/c1ccc2c(c1)OCO2 (configuration not stated)	UBC13 inh 46 | Casp3 UBC13 ctr inactive | UBC13 confirm 56
O=C(C(=O)N1CCOCC1)c1cn(Cc2ccccc2)c2ccccc12	UBC13 inh 45 | Casp3 UBC13 ctr inactive | UBC13 confirm inactive
CCOc1ccc(-n2c(O)c(C=Nc3ccc(N4CCOCC4)cc3)c(=O)[nH]c2=O)cc1	UCH37 inh 45 | UCH37 reconfirm inactive
